Results on 21 molecules are retold here after ChEMBL document CHEMBL3739301, “Design, synthesis and biological evaluation of tricyclic diterpene derivatives as novel neuroprotective agents against ischemic brain injury” (Eur J Med Chem, 2015).

Data set [1] can be described thus: Neuroprotective activity against glutamate-induced neuronal cell death in Sprague-Dawley rat CGN cells at 10 uM preincubated for 24 hrs followed by glutamate challenge measured after 24 hrs relative to control. Type of data set: functional.
Data set [2] in a line: Neuroprotective activity against glutamate-induced neuronal cell death in Sprague-Dawley rat CGN cells assessed as cell viability at 10 uM preincubated for 24 hrs followed by glutamate challenge measured after 24 hrs by MTT assay (reference value: 40.4%). Type of data set: functional. To be noted: read-out: Activity. In general terms: Tetrazolium assays rely on reduction of a dye to a coloured formazan, in cell work by metabolically active cells.

The nature of data set [3]: Neuroprotective activity against oxygen-glucose deprivation-induced neuronal cell death in Sprague-Dawley rat CGN cells assessed as cell viability at 1 uM preincubated for 24 hrs followed by induction of oxygen-glucose deprivation measured after 24 hrs by MTT assay (reference value: 48.7%). In kind it is functional. To be noted: read-out: Activity.
Data set [4] deals with neuronal. Description: Neuroprotective activity against glutamate-induced neuronal cell death in Sprague-Dawley rat CGN cells assessed as increase in cell viability preincubated for 24 hrs followed by glutamate challenge measured after 24 hrs by MTT assay. In kind it is functional, cell-based.
Data set [5] in a line: Neuroprotective activity against oxygen-glucose deprivation-induced neuronal cell death in Sprague-Dawley rat CGN cells assessed as cell viability at 10 uM preincubated for 24 hrs followed by induction of oxygen-glucose deprivation measured after 24 hrs by MTT assay (reference value: 48.7%). In kind it is functional. To be noted: read-out: Activity.
Data set [6] is described as follows: Neuroprotective activity in Sprague-Dawley rat CGN cells assessed as upregulation of HO-1 expression after 24 hrs by Western blot analysis. Type of data set: functional, cell-based. In a few lines: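 Primary granule neurons treated with a concentration series for 24 h, lysed in RIPA buffer, protein by BCA. Separated on 15% SDS-PAGE, transferred to PVDF, blocked in 5% BSA. Primary antibody overnight at 4 °C, secondary 30 min at room temperature; chemiluminescent detection. HO-1 quantified by densitometry normalized to β-actin. n = 3, mean ± SD.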
In general terms: A western blot detects proteins with antibodies after separation by electrophoresis.

Data set [7] can be described thus: Cytotoxicity against Sprague-Dawley rat CGN cells at <10 uM after 72 hrs by MTT assay. In kind it is cell-based. Summed up:
(§1)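 Primary cerebellar granule neurons from 8-day SD rat pups; cytosine arabinoside […] added at 24 h, used at DIV 6–8. Cells exposed to a concentration series for 72 h, 0.1% DMSO final. Viability by MTT (0.5 mg/ml, 4 h, 37 °C); formazan dissolved in DMSO, OD 570 nm. n = 3, mean ± SD.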

Data set [8] in a line: Neuroprotective activity against nutrient deprivation-induced neuronal cell death in Sprague-Dawley rat CGN cells at 10 uM preincubated for 24 hrs followed by induction of nutrient deprivation measured after 24 hrs relative to control. Type of data set: functional. Summed up: (§2)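 Primary rat cerebellar granule neurons (8-day-old Sprague-Dawley pups, DIV 6-8) pretreated 24 h with compound (0.1% DMSO final), then deprived of B27 serum substitute for 24 h. MTT viability (0.5 mg/ml, 4 h) read at 570 nm against control = 100%; neuroprotection percentage derived from the basal deprived value; mean ± SD, n = 3.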

Data set [9] is described as follows: Neuroprotective activity against oxygen-glucose deprivation-induced neuronal cell death in Sprague-Dawley rat CGN cells at 10 uM preincubated for 24 hrs followed by induction of oxygen-glucose deprivation measured after 24 hrs relative to control. In kind it is functional.
Data set [10] has as its system neuronal. Kind of data set: Neuroprotective activity against glutamate-induced neuronal cell death in Sprague-Dawley rat CGN cells assessed as increase in GSH level at 10 uM preincubated for 24 hrs followed by glutamate challenge measured after 24 hrs. In kind it is functional, cell-based. Summed up:
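Granule neurons pretreated 24 h with […] compound, then […] for 24 h. Lysed in buffer containing protease inhibitor cocktail; protein determined by BCA. SOD activity and GSH level measured with commercial kits. n = 3, mean ± SD.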

Data set [11] can be described thus: Cytotoxicity against Sprague-Dawley rat CGN cells at 50 to 100 uM after 72 hrs by MTT assay. Type of data set: cell-based. In a few lines: as §1
The subject of data set [12] is neuronal. Description: Neuroprotective activity against glutamate-induced neuronal cell death in Sprague-Dawley rat CGN cells assessed as increase in SOD level at 10 uM preincubated for 24 hrs followed by glutamate challenge measured after 24 hrs. In kind it is functional, cell-based.
Data set [13] is described as follows: Neuroprotective activity against nutrient deprivation-induced neuronal cell death in Sprague-Dawley rat CGN cells assessed as cell viability at […] preincubated for 24 hrs followed by induction of nutrient deprivation measured after 24 hrs by MTT assay (reference value: 44.1%). To be noted: read-out: Activity. In kind it is functional. In a few lines: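 Cerebellar granule neurons pretreated 24 h with 1 or […] compound (0.1% DMSO), then kept without B27 supplement for 24 h. Viability by MTT (0.5 mg/ml, 4 h, OD 570 nm) against non-deprived control (100%); neuroprotection % from basal value. n = 3, mean ± SD.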

Data set [14] can be described thus: Neuroprotective activity against nutrient deprivation-induced neuronal cell death in Sprague-Dawley rat CGN cells at […] preincubated for 24 hrs followed by induction of nutrient deprivation measured after 24 hrs relative to control. Type of data set: functional. In a few lines: as §2
Data set [15] can be described thus: Permeability of the compound at 25 ug/ml after 18 hrs by PAMPA assay. The conditions noted are these: read-out: permeability. Type of data set: ADME. (In PAMPA a lipid-coated filter parts donor from acceptor wells.)

Active and inactive are the calls of the source. The calls are words filed in the database; no cut-off is given here.

In the case of `COc1cc2c(cc1C(=O)NCC(=O)O)CC[C@H]1C(C)(C)[C@@H](O)CC[C@]21C`, the Activity in [1] is 28%. For the same molecule, in data set [2], the viability at 10 µM is 57.1%.

On to `COc1cc2c(cc1C(C)=O)CC[C@H]1C(C)(C)[C@@H](O)CC[C@]21C`, for which, in [3], the viability at 1 µM was 51.1%. Besides, the Activity entry in data set [4] was “Dose-dependent effect”; in [6], “Dose-dependent effect”; in [7] it was “Non-toxic”; in data set [8], 19.5%; in data set [1], 75.2%; in data set [9] it was 50.3%. Also, the Activity entry in [11] is given as “Toxic”. Further, the viability at 10 µM came to 74.5% in [5] and 85.2% in [2]. Besides, the result in data set [10] and in [12] was Active.

Regarding `CCC(=O)c1cc2c(cc1OC)[C@@]1(C)CC[C@H](O)C(C)(C)[C@@H]1CC2`, the Activity in data set [1] is 38.3%. Also, the viability at 10 µM in data set [2] amounted to 63.2%.

`COC(=O)c1cc2c(cc1OC)[C@@]1(C)CC[C@H](O)C(C)(C)[C@@H]1CC2`: the viability at 1 µM in data set [3] was found to be 43.9%. For the same molecule, the Activity result in [4] was “Dose-dependent effect”; in data set [7], “Non-toxic”; in [8], 13.6%; in data set [1], 53.7%; in data set [9] it was 38.4%. For the same molecule, the figures for the viability at 10 µM in [5] and in [2] were 68.4% and 72.4%, respectively.

As for `CC(=O)c1cc2c(cc1O)[C@@]1(C)CC[C@H](O)C(C)(C)[C@@H]1CC2`, the Activity in data set [1] is 61.6%. For the same molecule, in data set [2], the viability at 10 µM came out at 77.1%.

Turning to `CC(=O)N[C@@H](CS)C(=O)O` [ACETYLCYSTEINE], the viability in data set [13] came to 53.7%. In addition, the Activity in data set [14] was 17.2%.

In data set [1], `CNC(=O)c1cc2c(cc1OC)[C@@]1(C)CC[C@H](O)C(C)(C)[C@@H]1CC2` registered an Activity of 61.9%. In addition, in data set [2], the viability at 10 µM was 77.3%.

With `COc1cc2c(cc1C(C)=O)CC[C@H]1C(C)(C)C(=O)CC[C@]21C`, the Activity in data set [1] turned out to be 49.2%. Also, the viability at 10 µM in [2] was determined as 69.7%.

On to `COc1cc2c(cc1C(C)=O)CC[C@H]1C(C)(C)[C@@H](OC(=O)C(F)(F)F)CC[C@]21C`, for which the viability at 1 µM in data set [3] came out at 48.2%. Further, the Activity result in [4] is “Dose-dependent effect”; in data set [7], “Non-toxic”; in [8] it was 5%; in [1], 68.1%; in data set [9], 23%. The viability at 10 µM amounted to 60.5% in data set [5] and 81% in data set [2]. Further, the Papp at 18 h, 25 ug/ml in data set [15] was determined as 7.31 ×10⁻⁶ cm/s.

`COc1cc2c(cc1CO)CC[C@H]1C(C)(C)[C@@H](O)CC[C@]21C`: the Activity in [1] is 40.3%. For the same molecule, the viability at 10 µM in data set [2] stood at 64.4%.

Consider `COCCC(=O)c1cc2c(cc1OC)[C@@]1(C)CC[C@H](O)C(C)(C)[C@@H]1CC2`, for which the Activity in [1] is listed as 52.2%. Moreover, the viability at 10 µM in [2] is 71.5%.

For `CCCCOC(=O)c1cc2c(cc1OC)[C@@]1(C)CC[C@H](O)C(C)(C)[C@@H]1CC2`, in data set [1], the Activity came to 51.3%. Further, the viability at 10 µM in data set [2] is 71%.

As to `CCCCCCCC(=O)c1cc2c(cc1OC)[C@@]1(C)CC[C@H](O)C(C)(C)[C@@H]1CC2`, the viability at 10 µM in [2] was 40.5%.

`COc1cc2c(cc1C(C)=O)CC[C@H]1C(C)(C)[C@@H](OC(C)=O)CC[C@]21C`: the viability at 1 µM in [3] is 50%. The Activity entry is “Dose-dependent effect” in data set [4]; “Non-toxic” in data set [7]; 6% in data set [8]; 67.1% in data set [1]; 22% in [9]; “Toxic” in data set [11]. The viability at 10 µM in data set [5] came to 60%; in data set [2], 80.4%.

Turning to `COc1cc2c(cc1C(=O)N1CCCCC1)CC[C@H]1C(C)(C)[C@@H](O)CC[C@]21C`, in [1], the Activity was 64.9%. Besides, the viability at 10 µM in [2] was 79.1%.

For `C#CCNC(=O)c1cc2c(cc1OC)[C@@]1(C)CC[C@H](O)C(C)(C)[C@@H]1CC2`, the viability at 1 µM in data set [3] stood at 59.7%. Further, the Activity result in data set [4] was “Dose-dependent effect”; in data set [7], “Non-toxic”; in data set [8] it was 17%; in data set [1], 69.3%; in data set [9], 37.2%; in data set [11], “Toxic”. In addition, the viability at 10 µM in [5] worked out at 67.8%; in data set [2], 81.7%.

In data set [1], `CCOC(=O)c1cc2c(cc1OC)[C@@]1(C)CC[C@H](O)C(C)(C)[C@@H]1CC2` showed an Activity of 54.9%. Besides, in [2], the viability at 10 µM is 73.1%.

Take `COc1cc2c(cc1C(=O)O)CC[C@H]1C(C)(C)[C@@H](O)CC[C@]21C`: in data set [1], the Activity was 22.8%. Besides, in [2], the viability at 10 µM was found to be 54%.

With `COc1cc2c(cc1C(=O)C(C)C)CC[C@H]1C(C)(C)[C@@H](O)CC[C@]21C`, the viability at 10 µM in data set [2] is 38.8%.

Molecule `CCNC(=O)c1cc2c(cc1OC)[C@@]1(C)CC[C@H](O)C(C)(C)[C@@H]1CC2` came in with an Activity in data set [1] of 63.4%. Also, the viability at 10 µM in data set [2] stood at 78.2%.

On to `COc1cc2c(cc1C(=O)N(C)C)CC[C@H]1C(C)(C)[C@@H](O)CC[C@]21C`, for which, in data set [1], the Activity is given as 50.8%. For the same molecule, in [2], the viability at 10 µM was determined as 70.7%.
